The source of these data is ChEMBL document CHEMBL1122854, “Novel bis[1,6-dihydro-6,6-dimethyl-1,3,5-triazine-2,4-diamines] as antitrypanosomal agents” (1985).

Holding throughout (assay type): functional
Common to all, as to conditions: route subcutaneous

Test [1] relates to Mus musculus. Kind of test: Antitrypanosomal activity was evaluated against Trypanosoma rhodesiense infections in mice, at dose 212 mg/kg, administered subcutaneously;Cures. A digest of the protocol:
(§1)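 IUR/HA Swiss mice (six weeks old, 30-32 g) infected i.p. with Wellcome CT strain T. rhodesiense. A single subcutaneous dose in peanut oil was given about 2 h after inoculation, with five mice per dose level. Positive control was stilbamidine or 2-hydroxystilbamidine isethionate at 40 mg/kg. Deaths before day 4 were scored toxic, and 30-day survivors cured.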

For test [2], the system named is Mus musculus. Kind of test: Antitrypanosomal activity was evaluated against Trypanosoma rhodesiense infections in mice, at dose 26 mg/kg, administered subcutaneously;Cures. The gist of the method:
as §1

The subject of test [3] is Mus musculus. The test can be described thus: Antitrypanosomal activity was evaluated against Trypanosoma rhodesiense infections in mice, at dose 106 mg/kg, administered subcutaneously;Cures. A digest of the protocol: as §1
In test [4] the test system is Mus musculus. Kind of test: Antitrypanosomal activity was evaluated against Trypanosoma rhodesiense infections in mice, at dose 424 mg/kg, administered subcutaneously;Cures. The gist of the method:
as §1

The test system of test [5] is Mus musculus. The test can be described thus: Antitrypanosomal activity was evaluated against Trypanosoma rhodesiense infections in mice, at dose 53 mg/kg, administered subcutaneously;Cures. A digest of the protocol:
as §1

Test [6] concerns Trypanosoma brucei rhodesiense. Kind of test: (§2) Antitrypanosomal activity was evaluated against Trypanosoma rhodesiense infections in mice, at dose 424 mg/kg, administered subcutaneously;Toxic. The gist of the method: as §1
Test [7] concerns Mus musculus. The test can be described thus: Antitrypanosomal activity was evaluated against Trypanosoma rhodesiense infections in mice, at dose 212 mg/kg, administered subcutaneously;Toxic. The gist of the method: as §1
Test [8] deals with Trypanosoma brucei rhodesiense. The test can be described thus: Antitrypanosomal activity against Trypanosoma rhodesiense infections in mice, 106 mg/kg administered subcutaneously. A digest of the protocol: (§3)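 Six-week-old IUR/HA Swiss mice (30-32 g), 5 per dose, infected ip with 0.5 mL of a 1:50 000 dilution of heparinized heart blood from donor mice infected 3 days before (Wellcome CT strain). Single sc dose in peanut oil about 2 h post-inoculation. Deaths before day 4 counted toxic. ΔMST versus untreated controls; survivors at 30 days counted cured.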

Test [9] deals with Trypanosoma brucei rhodesiense. Kind of test: (§4) Antitrypanosomal activity was evaluated against Trypanosoma rhodesiense infections in mice, at dose 212 mg/kg, administered subcutaneously. The gist of the method:
as §3

The test system of test [10] is Trypanosoma brucei rhodesiense. Kind of test: Anti-trypanosomal activity against Trypanosoma rhodesiense infections in mice, 26 mg/kg administered subcutaneously. The gist of the method:
as §3

Test [11] deals with Trypanosoma brucei rhodesiense. The test can be described thus: Antitrypanosomal activity was evaluated against Trypanosoma rhodesiense infections in mice, at dose 53 mg/kg, administered subcutaneously. The gist of the method:
as §3

Test [12] deals with Trypanosoma brucei rhodesiense. Kind of test: Antitrypanosomal activity against Trypanosoma rhodesiense infections in mice, 424 mg/kg administered subcutaneously. A digest of the protocol:
as §1

The test system of test [13] is Mus musculus. Kind of test: (§5) Antitrypanosomal activity was evaluated against Trypanosoma rhodesiense infections in mice, at dose 26 mg/kg, administered subcutaneously. The gist of the method: as §1
The subject of test [14] is Trypanosoma brucei rhodesiense. Kind of test: Antitrypanosomal activity was evaluated against Trypanosoma rhodesiense infections in mice, at dose 106 mg/kg, administered subcutaneously. A digest of the protocol:
as §1

Test [15] deals with Trypanosoma brucei rhodesiense. Kind of test: Antitrypanosomal activity was evaluated against Trypanosoma rhodesiense infections in mice, at dose 1.6 mg/kg, administered subcutaneously. The gist of the method:
as §3

Test [16] deals with Trypanosoma brucei rhodesiense. Kind of test: Antitrypanosomal activity against Trypanosoma rhodesiense infections in mice, 3.3 mg/kg administered subcutaneously. A digest of the protocol: as §3
Test [17] concerns Trypanosoma brucei rhodesiense. Kind of test: Antitrypanosomal activity against Trypanosoma rhodesiense infections in mice, 6.6 mg/kg administered subcutaneously. The gist of the method: as §3
The subject of test [18] is Mus musculus. Kind of test: Antitrypanosomal activity was evaluated against Trypanosoma rhodesiense infections in mice, at dose 106 mg/kg, administered subcutaneously; Cures. The gist of the method: as §1
Test [19] relates to Mus musculus. The test can be described thus: Antitrypanosomal activity was evaluated against Trypanosoma rhodesiense infections in mice, at dose 53 mg/kg, administered subcutaneously; Cures. A digest of the protocol: as §1
Test [20] has as its system Mus musculus. Described as §2. The gist of the method: as §1
Test [21] relates to Mus musculus. Kind of test: Antitrypanosomal activity was evaluated against Trypanosoma rhodesiense infections in mice, at dose 3.3 mg/kg, administered subcutaneously;Toxic. A digest of the protocol:
as §1

For test [22], the system named is Mus musculus. Kind of test: Antitrypanosomal activity was evaluated against Trypanosoma rhodesiense infections in mice, at dose 6.6 mg/kg, administered subcutaneously. A digest of the protocol: as §1
Test [23] concerns Trypanosoma brucei rhodesiense. Described as §5. The gist of the method:
as §1

The test system of test [24] is Mus musculus. Kind of test: Antitrypanosomal activity was evaluated against Trypanosoma rhodesiense infections in mice, at dose 13 mg/kg, administered subcutaneously. A digest of the protocol:
as §1

Test [25] deals with Mus musculus. Kind of test: Antitrypanosomal activity was evaluated against Trypanosoma rhodesiense infections in mice, at dose 13 mg/kg, administered subcutaneously;Cures. A digest of the protocol: as §1
Test [26] relates to Mus musculus. The test can be described thus: Antitrypanosomal activity was evaluated against Trypanosoma rhodesiense infections in mice, at dose 6.6 mg/kg, administered subcutaneously;Cures. A digest of the protocol:
as §1

Test [27] concerns Mus musculus. Kind of test: Antitrypanosomal activity was evaluated against Trypanosoma rhodesiense infections in mice, at dose 1.6 mg/kg, administered subcutaneously;Cures. The gist of the method: as §1
In test [28] the test system is Mus musculus. Kind of test: Antitrypanosomal activity was evaluated against Trypanosoma rhodesiense infections in mice, at dose 424 mg/kg, administered subcutaneously; Cures. A digest of the protocol: as §1
Test [29] has as its system Mus musculus. The test can be described thus: (§6) Antitrypanosomal activity was evaluated against Trypanosoma rhodesiense infections in mice, at dose 106 mg/kg, administered subcutaneously;Toxic. The gist of the method:
as §1

Test [30] has as its system Mus musculus. The description is as §4. The gist of the method:
as §1

In test [31] the test system is Trypanosoma brucei rhodesiense. The test can be described thus: Antitrypanosomal activity was evaluated against Trypanosoma rhodesiense infections in mice, at dose 26 mg/kg, administered subcutaneously;Toxic. A digest of the protocol: as §1
For test [32], the system named is Mus musculus. The test can be described thus: Antitrypanosomal activity was evaluated against Trypanosoma rhodesiense infections in mice, at dose 13 mg/kg, administered subcutaneously;Toxic. The gist of the method:
as §1

Test [33] relates to Trypanosoma brucei rhodesiense. Described as §6. A digest of the protocol:
as §1

Consider `Cl.Cl.NC1=NC2(CCCCC2)N(c2ccc(CCc3ccc(N4C(N)=NC(N)=NC45CCCCC5)cc3)cc2)C(N)=N1`, for which the Cures stood at 3 in [1]; 2 in test [2]; 3 in [3]; 4 in test [4]; 2 in test [5]. The Toxic in test [6] and in [7] was 1 each time. Also, the “Delta MST” value in test [8] was 12 days; in test [9], 11 days; in [10], 1.3 days; in test [11], 9 days.
For `Cc1ccc(N2C(N)=NC(N)=NC2(C)C)cc1N1C(N)=NC(N)=NC1(C)C.Cl.Cl`, the figures for the Toxic in test [12], in [13] and in test [14] were 5, 2 and 5, respectively. The “Delta MST” value is 0.2 days in test [15], -0.1 days in test [10], 0.2 days in [16] and 0 days in test [17].
On to `Cl.Cl.NC1=NC(c2ccccc2)N(c2ccc(CCc3ccc(N4C(N)=NC(N)=NC4c4ccccc4)cc3)cc2)C(N)=N1` (stereo not drawn), for which the Cures in test [1] is 4; in [2], 1; in test [18], 5; in test [4], 3; in test [19], 5. The molecule further yielded a Toxic in test [20] of 2. Also, the “Delta MST” value in [9] came to 2.2 days; in [10], 4.1 days; in test [16], 0.4 days; in [17], 0 days.
Take `CC1(C)N=C(N)N=C(N)N1c1ccc(OCCCOc2ccc(N3C(N)=NC(N)=NC3(C)C)cc2)cc1.Cl.Cl`: the Toxic in [21] is on record as 1; in test [12], 5; in test [22], 5; in [23] it was 5; in [14], 5; in test [24], 5. For the same molecule, the “Delta MST” value in test [15] and in test [16] was 0 days each time.
With `CC1(C)N=C(N)N=C(N)N1c1ccc(/C=C/c2ccc(N3C(N)=NC(N)=NC3(C)C)cc2)cc1.Cl.Cl`, the Cures in [25] is reported as 5; in test [1] it was 4; in test [2], 3; in [3], 3; in [26] it was 3; in test [27], 1. Moreover, in test [19], the Cures is 5.
`CC1(C)N=C(N)N=C(N)N1c1ccc(Cc2ccc(N3C(N)=NC(N)=NC3(C)C)cc2)cc1.Cl.Cl`: the Cures is listed as 1 in [2], 5 in [28] and 2 in test [5]. The Toxic is 2 in test [29] and 5 in test [30]. The figures for the “Delta MST” value in [8], in test [10] and in [11] were 8 days, 4 days and 6.5 days, respectively.
Regarding `CC(C)(c1ccc(N2C(N)=NC(N)=NC2(C)C)cc1)c1ccc(N2C(N)=NC(N)=NC2(C)C)cc1.Cl.Cl`, the Toxic came out at 1 in [31], 5 in [12], 1 in [32] and 2 in test [33]. The “Delta MST” value in test [8] came out at 1.8 days; in test [10] it was 1.3 days; in test [17], 0.9 days.
